Data as given in ChEMBL document CHEMBL1149274, “Stereochemical analysis of (hydroxyethyl)urea peptidomimetic inhibitors of gamma-secretase” (J Med Chem, 2004).

How the values were obtained:
[1] = target: Gamma-secretase; assay: Inhibition of gamma secretase in CHO cells expressing human APP by ELISA; format: cell-based
Method in brief: (§1)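 CHO 7w cells stably expressing the 751-residue APP splice variant, grown to confluence in DMEM with 200 μg/mL G418. Compounds were added from DMSO stocks to a final 1% DMSO; vehicle-only wells served as controls. After 4 or 24 h, the medium was spun at 3000g for 5 min. Aβ40 and Aβ42 were measured by sandwich ELISA (capture 2G3/21F12, biotinylated 3D6 reporter, TMB read at 455 nm). Mean ± SD of three experiments.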

[2] = target: Gamma-secretase; assay: Inhibition of gamma secretase isolated from HeLa cells by ELISA; format: cell-free, Homo sapiens
Method in brief: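 HeLa membranes were washed in 0.1 M Na2CO3, pH 11.3, then solubilized in 1% CHAPSO. The preparation (0.2 mg protein/mL) was incubated with compound or DMSO and the C100Flag substrate at 37 °C for 0 or 4 h. Reactions were stopped with 0.5% SDS and boiling for 5 min. Aβ x-40 and x-42 products were measured by sandwich ELISA (capture 2G3/21F12, biotinylated 266 reporter).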

[3] = target: Gamma-secretase; assay: Inhibition of gamma secretase in CHO cells expressing human APP after 4 hrs by ELISA; format: cell-based; method in brief: as §1
[4] = target: Gamma-secretase; assay: Inhibition of gamma secretase in CHO cells expressing human APP after 24 hrs by ELISA; format: cell-based; method in brief: as §1

IC50 [1] | IC50 [2] | IC50 [3] | IC50 [4] | Compound
12 µM | 2 µM |  |  | COC(=O)[C@H](NC(=O)[C@H](NC(=O)N(Cc1ccccc1)C[C@@H](O)[C@@H](Cc1ccccc1)NC(=O)OC(C)(C)C)C(C)C)C(C)C
3 µM | 0.2 µM | 3 µM | 9 µM | COC(=O)[C@@H](CC(C)C)NC(=O)[C@@H](CC(C)C)NC(=O)N(Cc1ccccc1)C[C@@H](O)[C@@H](Cc1ccccc1)NC(=O)OC(C)(C)C
 |  | 0.3 µM | 6 µM | CC(C)C[C@H](NC(=O)N(Cc1ccccc1)C[C@@H](O)[C@H](Cc1ccccc1)NC(=O)OC(C)(C)C)C(=O)N[C@H](C(=O)OC(C)(C)C)C(C)C
5 µM | 2 µM |  |  | COC(=O)[C@H](NC(=O)[C@@H](CC(C)C)NC(=O)N(CC(C)C)C[C@@H](O)[C@@H](Cc1ccccc1)NC(=O)OC(C)(C)C)C(C)C
7 µM | 3 µM |  |  | COC(=O)[C@H](NC(=O)[C@@H](CC(C)C)NC(=O)N(Cc1ccccc1)C[C@@H](O)[C@@H](Cc1ccccc1)NC(=O)[C@H](NC(=O)OC(C)(C)C)C(C)C)C(C)C
8 µM | 2 µM |  |  | COC(=O)[C@H](NC(=O)[C@@H](CC(C)C)NC(=O)N(Cc1ccccc1)C[C@@H](O)[C@@H](Cc1ccccc1)NC(=O)[C@@H](Cc1ccccc1)NC(=O)OC(C)(C)C)C(C)C
0.4 µM | 0.01 µM |  |  | COC(=O)[C@@H](NC(=O)[C@H](CC(C)C)NC(=O)N(Cc1ccccc1)C[C@@H](O)[C@@H](Cc1ccccc1)NC(=O)OC(C)(C)C)C(C)C
0.4 µM | 0.01 µM | 0.4 µM | 18 µM | COC(=O)[C@@H](NC(=O)[C@H](CC(C)C)NC(=O)N(Cc1ccccc1)C[C@@H](O)[C@H](Cc1ccccc1)NC(=O)OC(C)(C)C)C(C)C
8 µM | 2 µM |  |  | COC(=O)[C@@H](CC(C)C)NC(=O)[C@@H](CC(C)C)NC(=O)N(Cc1ccccc1)C[C@H](O)[C@@H](Cc1ccccc1)NC(=O)OC(C)(C)C
1 µM | 0.6 µM |  |  | COC(=O)[C@H](NC(=O)[C@H](CC(C)C)NC(=O)N(Cc1ccccc1)C[C@@H](O)[C@H](Cc1ccccc1)NC(=O)OC(C)(C)C)C(C)C
 |  | 0.6 µM | 7 µM | CC(C)C[C@H](NC(=O)[C@@H](CC(C)C)NC(=O)N(Cc1ccccc1)C[C@@H](O)[C@@H](Cc1ccccc1)NC(=O)OC(C)(C)C)C(=O)OC(C)(C)C
10 µM | 3 µM |  |  | COC(=O)[C@H](NC(=O)[C@@H](CC(C)C)NC(=O)N(Cc1ccccc1)C[C@H](O)[C@@H](Cc1ccccc1)NC(=O)OC(C)(C)C)C(C)C
10 µM | 3 µM |  |  | COC(=O)[C@H](NC(=O)[C@@H](C)NC(=O)N(Cc1ccccc1)C[C@@H](O)[C@@H](Cc1ccccc1)NC(=O)OC(C)(C)C)C(C)C
 |  | 0.4 µM | 5 µM | CC(C)C[C@H](NC(=O)N(Cc1ccccc1)C[C@@H](O)[C@H](Cc1ccccc1)NC(=O)OC(C)(C)C)C(=O)N[C@H](CC(C)C)C(=O)OC(C)(C)C
2 µM | 0.9 µM |  |  | COC(=O)[C@H](NC(=O)[C@@H](CC(C)C)NC(=O)N(Cc1ccccc1)C[C@@H](O)[C@@H](Cc1ccccc1)NC(=O)[C@@H](CC(C)C)NC(=O)OC(C)(C)C)C(C)C
0.6 µM | 0.03 µM | 0.6 µM | 9.4 µM | COC(=O)[C@H](CC(C)C)NC(=O)[C@H](CC(C)C)NC(=O)N(Cc1ccccc1)C[C@@H](O)[C@H](Cc1ccccc1)NC(=O)OC(C)(C)C
7 µM | 2 µM |  |  | COC(=O)[C@@H](C)NC(=O)[C@@H](CC(C)C)NC(=O)N(Cc1ccccc1)C[C@@H](O)[C@@H](Cc1ccccc1)NC(=O)OC(C)(C)C
0.6 µM | 0.03 µM |  |  | COC(=O)[C@H](NC(=O)[C@@H](CC(C)C)NC(=O)N(Cc1ccccc1)C[C@@H](O)[C@H](Cc1ccccc1)NC(=O)OC(C)(C)C)C(C)C
15 µM | 6 µM |  |  | COC(=O)[C@@H](CC(C)C)NC(=O)N(Cc1ccccc1)C[C@@H](O)[C@@H](Cc1ccccc1)NC(=O)OC(C)(C)C
0.8 µM | 0.08 µM |  |  | COC(=O)[C@H](NC(=O)[C@H](CC(C)C)NC(=O)N(Cc1ccccc1)C[C@@H](O)[C@@H](Cc1ccccc1)NC(=O)OC(C)(C)C)C(C)C
 |  | 3 µM | 6.2 µM | CC(C)C[C@@H](NC(=O)N(Cc1ccccc1)C[C@@H](O)[C@@H](Cc1ccccc1)NC(=O)OC(C)(C)C)C(=O)N[C@@H](C(=O)OC(C)(C)C)C(C)C
8 µM | 0.8 µM |  |  | COC(=O)[C@@H](NC(=O)[C@@H](CC(C)C)NC(=O)N(Cc1ccccc1)C[C@@H](O)[C@@H](Cc1ccccc1)NC(=O)OC(C)(C)C)C(C)C
2 µM | 0.1 µM | 2 µM | 17 µM | COC(=O)[C@H](NC(=O)[C@@H](CC(C)C)NC(=O)N(Cc1ccccc1)C[C@@H](O)[C@@H](Cc1ccccc1)NC(=O)OC(C)(C)C)C(C)C
8 µM | 4 µM |  |  | COC(=O)[C@H](NC(=O)[C@@H](CC(C)C)NC(=O)N(C[C@@H](O)[C@@H](Cc1ccccc1)NC(=O)OC(C)(C)C)C(C)C)C(C)C
0.8 µM | 0.06 µM |  |  | COC(=O)[C@@H](NC(=O)[C@@H](CC(C)C)NC(=O)N(Cc1ccccc1)C[C@@H](O)[C@H](Cc1ccccc1)NC(=O)OC(C)(C)C)C(C)C
30 µM | 12 µM |  |  | COC(=O)[C@H](NC(=O)[C@@H](CC(C)C)NC(=O)N(Cc1ccccc1)C[C@@H](O)[C@@H](Cc1ccccc1)NC(=O)[C@@H](C)NC(=O)OC(C)(C)C)C(C)C
24 µM | 9 µM |  |  | COC(=O)[C@H](NC(=O)[C@@H](Cc1ccccc1)NC(=O)N(Cc1ccccc1)C[C@@H](O)[C@@H](Cc1ccccc1)NC(=O)OC(C)(C)C)C(C)C
3 µM | 0.8 µM |  |  | COC(=O)[C@@H](Cc1ccccc1)NC(=O)[C@@H](CC(C)C)NC(=O)N(Cc1ccccc1)C[C@@H](O)[C@@H](Cc1ccccc1)NC(=O)OC(C)(C)C
12 µM | 7 µM |  |  | COC(=O)[C@H](NC(=O)[C@@H](CC(C)C)NC(=O)N(C)C[C@@H](O)[C@@H](Cc1ccccc1)NC(=O)OC(C)(C)C)C(C)C
